Measurements published in ChEMBL document CHEMBL4732101, “Novel quinolone-based potent and selective HDAC6 inhibitors: Synthesis, molecular modeling studies and biological investigation” (Eur J Med Chem, 2021).

Legend:
Histone deacetylase 1 = Histone deacetylase 1 (Homo sapiens, UniProt Q13547); assay: Inhibition of recombinant human C-terminal FLAG/His-tagged HDAC1 (1 to 482 residues) expressed in Sf9 insect cells using Z-(Ac)Lys-AMC as substrate measured after 90 mins by fluorescence assay
In short: (§1)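 Incubated with inhibitor in DMSO and fluorogenic substrate Z-(Ac)Lys-AMC (126 µM, as added) for 90 min at 37 °C. Stopped with trichostatin A plus trypsin for 30 min at 37 °C; fluorescence read at ex 390/em 460 nm.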

[1] = target: T1, Protein deacetylase HDAC6 (Homo sapiens, UniProt Q9UBN7); assay: Inhibition of recombinant human full length N-terminal GST-tagged HDAC6 expressed in baculovirus infected Sf9 cells using Z-(Ac)Lys-AMC as substrate measured after 90 mins by fluorescence assay
T1 sequence (Q9UBN7 whole entry): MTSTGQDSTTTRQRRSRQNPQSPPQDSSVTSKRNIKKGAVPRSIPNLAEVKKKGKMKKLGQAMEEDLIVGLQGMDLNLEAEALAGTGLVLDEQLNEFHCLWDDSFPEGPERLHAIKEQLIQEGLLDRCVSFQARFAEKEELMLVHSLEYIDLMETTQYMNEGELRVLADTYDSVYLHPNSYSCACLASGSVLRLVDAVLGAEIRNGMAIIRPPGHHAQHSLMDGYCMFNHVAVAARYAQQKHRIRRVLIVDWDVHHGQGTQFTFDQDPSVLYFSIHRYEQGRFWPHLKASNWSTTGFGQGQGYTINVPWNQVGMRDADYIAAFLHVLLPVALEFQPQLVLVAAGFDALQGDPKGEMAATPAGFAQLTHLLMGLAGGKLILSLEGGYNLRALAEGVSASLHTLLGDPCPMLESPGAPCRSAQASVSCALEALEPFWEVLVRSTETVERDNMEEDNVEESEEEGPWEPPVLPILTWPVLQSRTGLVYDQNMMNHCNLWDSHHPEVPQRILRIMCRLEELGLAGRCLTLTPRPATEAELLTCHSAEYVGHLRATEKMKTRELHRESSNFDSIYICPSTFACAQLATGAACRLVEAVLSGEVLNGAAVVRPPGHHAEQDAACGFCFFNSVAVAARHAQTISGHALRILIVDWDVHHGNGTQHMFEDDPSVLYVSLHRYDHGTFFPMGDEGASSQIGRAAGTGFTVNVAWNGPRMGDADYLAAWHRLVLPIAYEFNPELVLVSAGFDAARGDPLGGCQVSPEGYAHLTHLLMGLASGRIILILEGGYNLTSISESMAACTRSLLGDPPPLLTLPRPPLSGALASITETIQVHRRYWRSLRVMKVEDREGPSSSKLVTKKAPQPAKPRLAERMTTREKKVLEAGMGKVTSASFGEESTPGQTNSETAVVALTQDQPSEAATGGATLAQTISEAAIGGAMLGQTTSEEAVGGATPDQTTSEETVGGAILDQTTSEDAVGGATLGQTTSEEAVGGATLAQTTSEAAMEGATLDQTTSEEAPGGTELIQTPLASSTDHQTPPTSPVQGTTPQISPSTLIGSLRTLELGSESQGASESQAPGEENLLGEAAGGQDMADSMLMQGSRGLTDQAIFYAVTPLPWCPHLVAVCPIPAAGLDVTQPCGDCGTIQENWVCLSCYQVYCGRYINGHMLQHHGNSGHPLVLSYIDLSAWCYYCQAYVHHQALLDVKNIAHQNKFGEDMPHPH

[2] = target: T2, HDAC1 (histone deacetylase 1) (Homo sapiens, UniProt Q13547); assay: Inhibition of recombinant human C-terminal FLAG/His-tagged HDAC1 (1 to 482 residues) expressed in Sf9 insect cells at 50 uM using Z-(Ac)Lys-AMC as substrate measured after 90 mins by fluorescence assay relative to control; conditions: probe Z-(Ac)Lys-AMC; in short: as §1
T2 sequence (Q13547 whole entry, the tested form may be a part): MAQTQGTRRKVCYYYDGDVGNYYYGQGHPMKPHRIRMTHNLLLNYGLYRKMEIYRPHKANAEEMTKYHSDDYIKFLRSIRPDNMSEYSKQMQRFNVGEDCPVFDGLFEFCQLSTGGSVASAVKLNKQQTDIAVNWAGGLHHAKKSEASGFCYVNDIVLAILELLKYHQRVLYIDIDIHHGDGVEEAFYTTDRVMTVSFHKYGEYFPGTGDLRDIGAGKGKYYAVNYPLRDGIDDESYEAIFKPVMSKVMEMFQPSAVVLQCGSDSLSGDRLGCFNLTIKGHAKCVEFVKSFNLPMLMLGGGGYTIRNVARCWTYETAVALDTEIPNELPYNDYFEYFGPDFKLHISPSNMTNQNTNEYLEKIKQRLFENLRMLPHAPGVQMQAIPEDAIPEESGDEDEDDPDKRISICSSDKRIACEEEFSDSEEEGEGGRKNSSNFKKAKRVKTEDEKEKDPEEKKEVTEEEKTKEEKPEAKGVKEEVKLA

[3] = target: T2, HDAC1 (histone deacetylase 1); assay: Inhibition of recombinant human C-terminal FLAG/His-tagged HDAC1 (1 to 482 residues) expressed in Sf9 insect cells at 25 uM using Z-(Ac)Lys-AMC as substrate measured after 90 mins by fluorescence assay relative to control; conditions: probe Z-(Ac)Lys-AMC; in short: as §1
[4] = target: T2, HDAC1 (histone deacetylase 1); assay: Inhibition of recombinant human C-terminal FLAG/His-tagged HDAC1 (1 to 482 residues) expressed in Sf9 insect cells at 10 uM using Z-(Ac)Lys-AMC as substrate measured after 90 mins by fluorescence assay relative to control; conditions: probe Z-(Ac)Lys-AMC; in short: as §1
[5] = target: T2, HDAC1 (histone deacetylase 1); assay: Inhibition of recombinant human C-terminal FLAG/His-tagged HDAC1 (1 to 482 residues) expressed in Sf9 insect cells at 1 uM using Z-(Ac)Lys-AMC as substrate measured after 90 mins by fluorescence assay relative to control; conditions: probe Z-(Ac)Lys-AMC; in short: as §1

Histone deacetylase 1, sequence (Q13547 whole entry, the tested form may be a part): as above

SMILES	IC50 (Histone deacetylase 1) [nM]	IC50 [1] [nM]	inhibition at 1.5 h, 50 µM [2] [%]	inhibition at 1.5 h, 25 µM [3] [%]	inhibition at 1.5 h, 10 µM [4] [%]	inhibition at 1.5 h, 1 µM [5] [%]
Cn1c(=O)c(OCc2ccc(C(=O)NO)cc2)c(-c2cccnc2)c2ccccc21	5010	46	–	–	–	–
O=C(NO)c1ccc(COc2c(-c3cccnc3)c3ccccc3n(Cc3ccccc3)c2=O)cc1	2500	25.6	–	–	–	–
Cn1c(=O)c(OCc2ccc(C(=O)NO)cc2)c(-c2ccccc2)c2ccccc21	–	519	80	46	26	< 10
O=C(NO)c1ccc(Cn2c(=O)c(O)c(-c3cccnc3)c3ccccc32)cc1	–	296	96	82	36	< 10
C#CCn1c(=O)c(OCc2ccc(C(=O)NO)cc2)c(-c2ccccc2)c2ccccc21	6100	82.3	–	–	–	–
O=C(NO)c1ccc(Cn2c(=O)c(O)c(-c3ccccc3)c3ccccc32)cc1	11000	308	–	–	–	–
O=C(NO)c1ccc(COc2c(-c3cccnc3)c3ccccc3n(Cc3ccncc3)c2=O)cc1	1700	45.3	–	–	–	–
